Data as given in ChEMBL document CHEMBL1129516, “Design, synthesis, and biological activities of cyclic lactam peptide analogues of dynorphine A(1-11)-NH2” (J Med Chem, 1996).

Key:
Cavia porcellus = species: Cavia porcellus; test: Ability to inhibit the electrically evoked contraction of the guinea pig ileum; format: functional, organism-based
Outline: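 Longitudinal muscle-myenteric plexus strips from male Hartley guinea pigs (250-500 g) in 37 °C oxygenated Krebs, 1 g tension, transmural stimulation 0.1 Hz, 0.4-ms supramaximal pulses. At least four tissues; IC50 by Hill equation fit.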

[1] = Relative binding to mu and kappa opioid receptors (ratio of IC50)
[2] = Relative binding to delta and kappa opioid receptors (ratio of IC50)
[3] = tested on: Kappa opioid receptor (Cavia porcellus); test: Central (GPB) and Peripheral (GPI) Nervous Systems Selectivity at kappa Opioid Receptor
[4] = target: Kappa-type opioid receptor (Cavia porcellus, UniProt P41144); test: Inhibition of [3H]U-69593 binding to Opioid receptor kappa 1 of plasma membrane homogenates of guinea pig brain; format: cell-free
Chain of Kappa-type opioid receptor (P41144 whole entry): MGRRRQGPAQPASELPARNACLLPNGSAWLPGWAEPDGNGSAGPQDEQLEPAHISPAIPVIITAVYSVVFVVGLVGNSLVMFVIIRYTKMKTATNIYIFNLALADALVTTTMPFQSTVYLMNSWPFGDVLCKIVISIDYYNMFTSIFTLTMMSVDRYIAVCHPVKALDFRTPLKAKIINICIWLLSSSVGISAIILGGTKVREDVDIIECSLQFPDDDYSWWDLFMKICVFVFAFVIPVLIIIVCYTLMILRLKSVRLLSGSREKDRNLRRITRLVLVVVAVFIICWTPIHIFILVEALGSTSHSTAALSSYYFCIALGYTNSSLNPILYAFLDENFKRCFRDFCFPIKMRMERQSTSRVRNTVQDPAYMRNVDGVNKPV

Mu-type opioid receptor = Mu-type opioid receptor (Cavia porcellus, UniProt P97266); test: Inhibition of [3H]DAMGO binding to Opioid receptor mu 1 of guinea pig brain membrane homogenates
Chain of Mu-type opioid receptor (P97266 whole entry): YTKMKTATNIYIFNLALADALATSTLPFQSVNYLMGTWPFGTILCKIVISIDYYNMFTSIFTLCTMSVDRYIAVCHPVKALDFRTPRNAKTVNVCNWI

Row | IC50 (Cavia porcellus) [nM] | SMILES | IC50 [4] [nM] | IC50 (Mu-type opioid receptor) [nM] | further results
1 | 14.2 | CC[C@H](C)[C@H](NC(=O)[C@H](CCCN=C(N)N)NC(=O)[C@H](CCCCN)NC(=O)[C@H](CC(C)C)NC(=O)[C@H](Cc1ccccc1)NC(=O)CNC(=O)[C@H](CC(=O)O)NC(=O)[C@@H](N)Cc1ccc(O)cc1)C(=O)N[C@@H](CCCN=C(N)N)C(=O)N1CCC[C@H]1C(=O)N[C@@H](CCCCN)C(N)=O | – | – | –
2 | – | CC[C@H](C)[C@H](NC(=O)[C@H](CCCN=C(N)N)NC(=O)[C@@H]1CCCCNC(=O)C[C@@H](NC(=O)[C@@H](N)Cc2ccc(O)cc2)C(=O)NCC(=O)N[C@H](Cc2ccccc2)C(=O)N[C@@H](CC(C)C)C(=O)N1)C(=O)N[C@@H](CCCN=C(N)N)C(=O)N1CCC[C@@H]1C(=O)N[C@H](CCCCN)C(N)=O | – | – | Selectivity [1]: 29.8 Ratio; Selectivity [2]: 9.1 Ratio; Ratio [3]: 160 Ratio
3 | – | CC[C@H](C)[C@H](NC(=O)[C@H](CCCNC(=N)N)NC(=O)[C@@H]1CCCCNC(=O)C[C@@H](NC(=O)[C@@H](N)Cc2ccc(O)cc2)C(=O)NCC(=O)N[C@@H](Cc2ccccc2)C(=O)N[C@@H](CC(C)C)C(=O)N1)C(=O)N[C@@H](CCCNC(=N)N)C(=O)N1CCC[C@H]1C(=O)N[C@@H](CCCCN)C(N)=O | 100 | 2980 | –
4 | – | CC[C@H](C)[C@H](NC(=O)[C@H](CCCCN)NC(=O)[C@H](CCCNC(=N)N)NC(=O)[C@H](CC(C)C)NC(=O)[C@H](Cc1ccccc1)NC(=O)[C@@H](CC(=O)O)NC(=O)CNC(=O)[C@@H](N)Cc1ccc(O)cc1)C(=O)N[C@@H](CCCNC(=N)N)C(=O)N1CCC[C@H]1C(=O)N[C@@H](CCCCN)C(N)=O | 47 | 660 | –
5 | 610 | CC[C@H](C)[C@H](NC(=O)[C@H](CCCN=C(N)N)NC(=O)[C@@H]1CCCCNC(=O)C[C@H](NC(=O)[C@@H](N)Cc2ccc(O)cc2)C(=O)NCC(=O)N[C@@H](Cc2ccccc2)C(=O)N[C@@H](CC(C)C)C(=O)N1)C(=O)N[C@@H](CCCN=C(N)N)C(=O)N1CCC[C@H]1C(=O)N[C@@H](CCCCN)C(N)=O | – | – | –
6 | – | CC[C@H](C)[C@H](NC(=O)[C@H](CCCNC(=N)N)NC(=O)[C@@H]1CCCCNC(=O)C[C@H](NC(=O)[C@@H](N)Cc2ccc(O)cc2)C(=O)NCC(=O)N[C@@H](Cc2ccccc2)C(=O)N[C@@H](CC(C)C)C(=O)N1)C(=O)N[C@@H](CCCNC(=N)N)C(=O)N1CCC[C@H]1C(=O)N[C@@H](CCCCN)C(N)=O | 110 | 3.4 | –
7 | – | CC[C@H](C)[C@H](NC(=O)[C@H](CCCCN)NC(=O)[C@H](CCCNC(=N)N)NC(=O)[C@H](CC(C)C)NC(=O)[C@H](Cc1ccccc1)NC(=O)[C@H](CC(=O)O)NC(=O)CNC(=O)[C@@H](N)Cc1ccc(O)cc1)C(=O)N[C@@H](CCCNC(=N)N)C(=O)N1CCC[C@H]1C(=O)N[C@@H](CCCCN)C(N)=O | 190 | 1320 | –
8 | – | CC[C@H](C)[C@H](NC(=O)[C@H](CCCCN)NC(=O)[C@H](CCCN=C(N)N)NC(=O)[C@H](CC(C)C)NC(=O)[C@H](Cc1ccccc1)NC(=O)[C@H](CC(=O)O)NC(=O)CNC(=O)[C@@H](N)Cc1ccc(O)cc1)C(=O)N[C@@H](CCCN=C(N)N)C(=O)N1CCC[C@@H]1C(=O)N[C@H](CCCCN)C(N)=O | – | – | Selectivity [1]: 7 Ratio; Selectivity [2]: 9.5 Ratio; Ratio [3]: 72 Ratio
9 | – | CC[C@H](C)[C@H](NC(=O)[C@H](CCCCN)NC(=O)[C@H](CCCN=C(N)N)NC(=O)[C@H](CC(C)C)NC(=O)[C@H](Cc1ccccc1)NC(=O)[C@@H](CC(=O)O)NC(=O)CNC(=O)[C@@H](N)Cc1ccc(O)cc1)C(=O)N[C@@H](CCCN=C(N)N)C(=O)N1CCC[C@@H]1C(=O)N[C@H](CCCCN)C(N)=O | – | – | Selectivity [1]: 14 Ratio; Selectivity [2]: 19 Ratio; Ratio [3]: 110 Ratio
10 | 4900 | CC[C@H](C)[C@H](NC(=O)[C@H](CCCCN)NC(=O)[C@H](CCCN=C(N)N)NC(=O)[C@H](CC(C)C)NC(=O)[C@H](Cc1ccccc1)NC(=O)[C@@H](CC(=O)O)NC(=O)CNC(=O)[C@@H](N)Cc1ccc(O)cc1)C(=O)N[C@@H](CCCN=C(N)N)C(=O)N1CCC[C@H]1C(=O)N[C@@H](CCCCN)C(N)=O | – | – | –
11 | – | CC[C@H](C)[C@H](NC(=O)[C@H](CCCNC(=N)N)NC(=O)[C@H](CCCCN)NC(=O)[C@H](CC(C)C)NC(=O)[C@H](Cc1ccccc1)NC(=O)CNC(=O)[C@H](CC(=O)O)NC(=O)[C@@H](N)Cc1ccc(O)cc1)C(=O)N[C@@H](CCCNC(=N)N)C(=O)N1CCC[C@H]1C(=O)N[C@@H](CCCCN)C(N)=O | 1.5 | 0.08 | –
12 | 16000 | CC[C@H](C)[C@H](NC(=O)[C@H](CCCN=C(N)N)NC(=O)[C@@H]1CCCCNC(=O)C[C@@H](NC(=O)[C@@H](N)Cc2ccc(O)cc2)C(=O)NCC(=O)N[C@@H](Cc2ccccc2)C(=O)N[C@@H](CC(C)C)C(=O)N1)C(=O)N[C@@H](CCCN=C(N)N)C(=O)N1CCC[C@H]1C(=O)N[C@@H](CCCCN)C(N)=O | – | – | –
13 | 13300 | CC[C@H](C)[C@H](NC(=O)[C@H](CCCCN)NC(=O)[C@H](CCCN=C(N)N)NC(=O)[C@H](CC(C)C)NC(=O)[C@H](Cc1ccccc1)NC(=O)[C@H](CC(=O)O)NC(=O)CNC(=O)[C@@H](N)Cc1ccc(O)cc1)C(=O)N[C@@H](CCCN=C(N)N)C(=O)N1CCC[C@H]1C(=O)N[C@@H](CCCCN)C(N)=O | – | – | –
14 | – | CC[C@H](C)[C@H](NC(=O)[C@H](CCCN=C(N)N)NC(=O)[C@@H]1CCCCNC(=O)C[C@H](NC(=O)[C@@H](N)Cc2ccc(O)cc2)C(=O)NCC(=O)N[C@H](Cc2ccccc2)C(=O)N[C@@H](CC(C)C)C(=O)N1)C(=O)N[C@@H](CCCN=C(N)N)C(=O)N1CCC[C@@H]1C(=O)N[C@H](CCCCN)C(N)=O | – | – | Selectivity [1]: 0.03 Ratio; Selectivity [2]: 0.11 Ratio; Ratio [3]: 5.6 Ratio
15 | – | CC[C@H](C)[C@H](NC(=O)[C@H](CCCN=C(N)N)NC(=O)[C@H](CCCN=C(N)N)NC(=O)[C@H](CCCCN)NC(=O)[C@H](Cc1ccccc1)NC(=O)CNC(=O)CNC(=O)[C@@H](N)Cc1ccc(O)cc1)C(=O)N[C@@H](CC(=O)O)C(=O)N1CCC[C@H]1C(=O)N[C@@H](CCCCN)C(N)=O | 35 | 400 | –
16 | 4160 | CC[C@H](C)[C@H](NC(=O)[C@H](CCCN=C(N)N)NC(=O)[C@H](CCCN=C(N)N)NC(=O)[C@H](CCCCN)NC(=O)[C@H](Cc1ccccc1)NC(=O)CNC(=O)CNC(=O)[C@@H](N)Cc1ccc(O)cc1)C(=O)N[C@H](CC(=O)O)C(=O)N1CCC[C@H]1C(=O)N[C@@H](CCCCN)C(N)=O | – | – | –
17 | – | CC[C@H](C)[C@H](NC(=O)[C@H](CCCNC(=N)N)NC(=O)[C@H](CCCNC(=N)N)NC(=O)[C@H](CCCCN)NC(=O)[C@H](Cc1ccccc1)NC(=O)CNC(=O)CNC(=O)[C@@H](N)Cc1ccc(O)cc1)C(=O)N[C@H](CC(=O)O)C(=O)N1CCC[C@H]1C(=O)N[C@@H](CCCCN)C(N)=O | 17.5 | 555 | –

Row | SMILES | IC50 (Cavia porcellus) [nM] | IC50 [4] [nM] | IC50 (Mu-type opioid receptor) [nM] | further results
18 | CC[C@H](C)[C@H](NC(=O)[C@H]1CCCCNC(=O)C[C@@H](NC(=O)CNC(=O)[C@@H](N)Cc2ccc(O)cc2)C(=O)N[C@H](Cc2ccccc2)C(=O)N[C@@H](CC(C)C)C(=O)N[C@H](CCCN=C(N)N)C(=O)N1)C(=O)N[C@@H](CCCN=C(N)N)C(=O)N1CCC[C@@H]1C(=O)N[C@H](CCCCN)C(N)=O | 1500 | 25 | 740 | –
19 | CC[C@H](C)[C@H](NC(=O)[C@H]1CCCCNC(=O)C[C@H](NC(=O)CNC(=O)[C@@H](N)Cc2ccc(O)cc2)C(=O)N[C@H](Cc2ccccc2)C(=O)N[C@@H](CC(C)C)C(=O)N[C@H](CCCN=C(N)N)C(=O)N1)C(=O)N[C@@H](CCCN=C(N)N)C(=O)N1CCC[C@@H]1C(=O)N[C@H](CCCCN)C(N)=O | 600 | 4.9 | 310 | –
20 | CC[C@@H](C)[C@H]1NC(=O)[C@H](CCCNC(=N)N)NC(=O)[C@@H](CCCNC(=N)N)NC(=O)[C@H](NC(=O)[C@@H](Cc2ccccc2)NC(=O)CNC(=O)CNC(=O)[C@H](N)Cc2ccc(O)cc2)CCCCNC(=O)C[C@@H](C(=O)N2CCC[C@H]2C(=O)N[C@H](CCCCN)C(N)=O)NC1=O | 2500 | 6.6 | 12 | –
21 | CC[C@@H](C)[C@H]1NC(=O)[C@H](CCCN=C(N)N)NC(=O)[C@@H](CCCN=C(N)N)NC(=O)[C@H](NC(=O)[C@@H](Cc2ccccc2)NC(=O)CNC(=O)CNC(=O)[C@H](N)Cc2ccc(O)cc2)CCCCNC(=O)C[C@H](C(=O)N2CCC[C@H]2C(=O)N[C@H](CCCCN)C(N)=O)NC1=O | 9300 | 100 | 120 | –
